Data taken from ChEMBL document CHEMBL4689842, “EUbOPEN Chemogenomics Library wave 1” (2021).

System: Fibroblast
Test: Multiplex assay against human fibroblast
Type: toxicity, cell-based
How it was run: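 Compound was added to live cells that had been stained at seeding with Hoechst33342, BioTracker Green Microtubule Cytoskeleton Dye, MitoTracker Red and Annexin V Alexa Fluor 680, and imaging followed on a CQ1 microscope at 37°C and 5% CO2. CellPathfinder machine-learning gating divided cells into Hoechst high-intensity objects or normal cells, normal cells into healthy, pyknosed or fragmented nuclei, and pyknosed cells into mitotic or apoptotic. Tubulin, mitochondrial-mass and membrane-permeability phenotypes are per cents of healthy-nucleus cells.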

[1] = 12 h, 1 µM, compound concentration 1 uM, replicate 1
[2] = 12 h, 1 µM, compound concentration 1 uM, replicate 2
[3] = 12 h, 10 µM, compound concentration 10 uM, replicate 1
[4] = 12 h, 10 µM, compound concentration 10 uM, replicate 2
[5] = 24 h, 1 µM, compound concentration 1 uM, replicate 1
[6] = 24 h, 1 µM, compound concentration 1 uM, replicate 2
[7] = 24 h, 10 µM, compound concentration 10 uM, replicate 1
[8] = 24 h, 10 µM, compound concentration 10 uM, replicate 2
[9] = 48 h, 1 µM, compound concentration 1 uM, replicate 1
[10] = 48 h, 1 µM, compound concentration 1 uM, replicate 2
[11] = 48 h, 10 µM, compound concentration 10 uM, replicate 1
[12] = 48 h, 10 µM, compound concentration 10 uM, replicate 2

SMILES: Cc1ccc2nc(NCCN)c3ncc(C)n3c2c1.O=C(O)C(F)(F)F.O=C(O)C(F)(F)F
- Population Apoptotic (%) [1]: 78%
- Population Fragmented Nuclei (%) [1]: 28%
- Population Healthy Nuclei (%) [1]: 60%
- Population Hoechst High Intensity Objects (%) [1]: 11%
- Population Membrane Permeable-Phenotype (%) [1]: 5%
- Population Mitochondria Different-Phenotype (%) [1]: 1%
- Population Mitotic Cells (%) [1]: 21%
- Population Normal (%) [1]: 88%
- Population Tubulin-Different-Phenotype (%) [1]: 3%
- Total Cell Count [1]: 243
- Population Apoptotic (%) [2]: 50%
- Population Fragmented Nuclei (%) [2]: 65%
- Population Healthy Nuclei (%) [2]: 23%
- Population Hoechst High Intensity Objects (%) [2]: 51%
- Population Membrane Permeable-Phenotype (%) [2]: 11%
- Population Mitochondria Different-Phenotype (%) [2]: 22%
- Population Mitotic Cells (%) [2]: 50%
- Population Normal (%) [2]: 48%
- Population Pyknosed Nuclei (%) [2]: 10%
- Population Tubulin-Different-Phenotype (%) [2]: 11%
- Total Cell Count [2]: 78
- Population Apoptotic (%) [3]: 76%
- Population Fragmented Nuclei (%) [3]: 33%
- Population Healthy Nuclei (%) [3]: 52%
- Population Hoechst High Intensity Objects (%) [3]: 21%
- Population Membrane Permeable-Phenotype (%) [3]: 5%
- Population Mitochondria Different-Phenotype (%) [3]: 3%
- Population Mitotic Cells (%) [3]: 23%
- Population Normal (%) [3]: 78%
- Population Pyknosed Nuclei (%) [3]: 13%
- Population Tubulin-Different-Phenotype (%) [3]: 11%
- Total Cell Count [3]: 309
- Population Apoptotic (%) [4]: 66%
- Population Fragmented Nuclei (%) [4]: 57%
- Population Healthy Nuclei (%) [4]: 26%
- Population Hoechst High Intensity Objects (%) [4]: 36%
- Population Membrane Permeable-Phenotype (%) [4]: 6%
- Population Mitochondria Different-Phenotype (%) [4]: 33%
- Population Mitotic Cells (%) [4]: 33%
- Population Normal (%) [4]: 63%
- Population Pyknosed Nuclei (%) [4]: 15%
- Population Tubulin-Different-Phenotype (%) [4]: 46%
- Total Cell Count [4]: 90
- Population Apoptotic (%) [5]: 64%
- Population Fragmented Nuclei (%) [5]: 22%
- Population Healthy Nuclei (%) [5]: 59%
- Population Hoechst High Intensity Objects (%) [5]: 11%
- Population Membrane Permeable-Phenotype (%) [5]: 4%
- Population Mitochondria Different-Phenotype (%) [5]: 0%
- Population Mitotic Cells (%) [5]: 35%
- Population Normal (%) [5]: 88%
- Population Pyknosed Nuclei (%) [5]: 17%
- Population Tubulin-Different-Phenotype (%) [5]: 2%
- Total Cell Count [5]: 253
- Population Apoptotic (%) [6]: 66%
- Population Fragmented Nuclei (%) [6]: 64%
- Population Healthy Nuclei (%) [6]: 27%
- Population Hoechst High Intensity Objects (%) [6]: 43%
- Population Membrane Permeable-Phenotype (%) [6]: 0%
- Population Mitochondria Different-Phenotype (%) [6]: 20%
- Population Mitotic Cells (%) [6]: 33%
- Population Normal (%) [6]: 56%
- Population Pyknosed Nuclei (%) [6]: 8%
- Population Tubulin-Different-Phenotype (%) [6]: 0%
- Total Cell Count [6]: 65
- Population Apoptotic (%) [7]: 81%
- Population Fragmented Nuclei (%) [7]: 35%
- Population Healthy Nuclei (%) [7]: 50%
- Population Hoechst High Intensity Objects (%) [7]: 23%
- Population Membrane Permeable-Phenotype (%) [7]: 5%
- Population Mitochondria Different-Phenotype (%) [7]: 0%
- Population Mitotic Cells (%) [7]: 18%
- Population Normal (%) [7]: 76%
- Population Pyknosed Nuclei (%) [7]: 13%
- Population Tubulin-Different-Phenotype (%) [7]: 3%
- Total Cell Count [7]: 370
- Population Apoptotic (%) [8]: 77%
- Population Fragmented Nuclei (%) [8]: 47%
- Population Healthy Nuclei (%) [8]: 35%
- Population Hoechst High Intensity Objects (%) [8]: 39%
- Population Membrane Permeable-Phenotype (%) [8]: 15%
- Population Mitochondria Different-Phenotype (%) [8]: 15%
- Population Mitotic Cells (%) [8]: 22%
- Population Normal (%) [8]: 60%
- Population Pyknosed Nuclei (%) [8]: 16%
- Population Tubulin-Different-Phenotype (%) [8]: 52%
- Total Cell Count [8]: 88

SMILES: CN1C2CCC1CC(OC(c1ccc(F)cc1)c1ccc(F)cc1)C2.Cl (stereo unspecified)
- Population Apoptotic (%) [1]: 53%
- Population Fragmented Nuclei (%) [1]: 26%
- Population Healthy Nuclei (%) [1]: 45%
- Population Hoechst High Intensity Objects (%) [1]: 12%
- Population Membrane Permeable-Phenotype (%) [1]: 21%
- Population Mitochondria Different-Phenotype (%) [1]: 11%
- Population Mitotic Cells (%) [1]: 46%
- Population Normal (%) [1]: 87%
- Population Pyknosed Nuclei (%) [1]: 27%
- Population Tubulin-Different-Phenotype (%) [1]: 52%
- Total Cell Count [1]: 106
- Population Apoptotic (%) [2]: 100%
- Population Fragmented Nuclei (%) [2]: 5%
- Population Healthy Nuclei (%) [2]: 92%
- Population Hoechst High Intensity Objects (%) [2]: 2%
- Population Membrane Permeable-Phenotype (%) [2]: 3%
- Population Mitochondria Different-Phenotype (%) [2]: 4%
- Population Mitotic Cells (%) [2]: 0%
- Population Normal (%) [2]: 97%
- Population Pyknosed Nuclei (%) [2]: 1%
- Population Tubulin-Different-Phenotype (%) [2]: 8%
- Total Cell Count [2]: 69
- Population Apoptotic (%) [3]: 64%
- Population Fragmented Nuclei (%) [3]: 31%
- Population Healthy Nuclei (%) [3]: 50%
- Population Hoechst High Intensity Objects (%) [3]: 9%
- Population Mitochondria Different-Phenotype (%) [3]: 37%
- Population Mitotic Cells (%) [3]: 36%
- Population Normal (%) [3]: 90%
- Population Pyknosed Nuclei (%) [3]: 18%
- Population Tubulin-Different-Phenotype (%) [3]: 68%
- Total Cell Count [3]: 148
- Population Apoptotic (%) [4]: 80%
- Population Fragmented Nuclei (%) [4]: 8%
- Population Healthy Nuclei (%) [4]: 78%
- Population Hoechst High Intensity Objects (%) [4]: 6%
- Population Membrane Permeable-Phenotype (%) [4]: 10%
- Population Mitochondria Different-Phenotype (%) [4]: 89%
- Population Mitotic Cells (%) [4]: 20%
- Population Normal (%) [4]: 93%
- Population Pyknosed Nuclei (%) [4]: 13%
- Population Tubulin-Different-Phenotype (%) [4]: 49%
- Total Cell Count [4]: 78
- Population Apoptotic (%) [5]: 53%
- Population Fragmented Nuclei (%) [5]: 24%
- Population Healthy Nuclei (%) [5]: 58%
- Population Hoechst High Intensity Objects (%) [5]: 13%
- Population Membrane Permeable-Phenotype (%) [5]: 26%
- Population Mitochondria Different-Phenotype (%) [5]: 4%
- Population Mitotic Cells (%) [5]: 46%
- Population Normal (%) [5]: 86%
- Population Pyknosed Nuclei (%) [5]: 17%
- Population Tubulin-Different-Phenotype (%) [5]: 58%
- Total Cell Count [5]: 99
- Population Apoptotic (%) [6]: 20%
- Population Fragmented Nuclei (%) [6]: 3%
- Population Healthy Nuclei (%) [6]: 90%
- Population Hoechst High Intensity Objects (%) [6]: 2%
- Population Membrane Permeable-Phenotype (%) [6]: 4%
- Population Mitotic Cells (%) [6]: 80%
- Population Normal (%) [6]: 97%
- Population Pyknosed Nuclei (%) [6]: 6%
- Population Tubulin-Different-Phenotype (%) [6]: 8%
- Total Cell Count [6]: 82
- Population Apoptotic (%) [7]: 38%
- Population Fragmented Nuclei (%) [7]: 38%
- Population Healthy Nuclei (%) [7]: 45%
- Population Hoechst High Intensity Objects (%) [7]: 17%
- Population Membrane Permeable-Phenotype (%) [7]: 15%
- Population Mitochondria Different-Phenotype (%) [7]: 40%
- Population Mitotic Cells (%) [7]: 61%
- Population Normal (%) [7]: 82%
- Population Pyknosed Nuclei (%) [7]: 15%
- Population Tubulin-Different-Phenotype (%) [7]: 60%
- Total Cell Count [7]: 160
- Population Apoptotic (%) [8]: 80%
- Population Fragmented Nuclei (%) [8]: 16%
- Population Healthy Nuclei (%) [8]: 64%
- Population Hoechst High Intensity Objects (%) [8]: 3%
- Population Membrane Permeable-Phenotype (%) [8]: 6%
- Population Mitochondria Different-Phenotype (%) [8]: 78%
- Population Mitotic Cells (%) [8]: 20%
- Population Normal (%) [8]: 96%
- Population Pyknosed Nuclei (%) [8]: 19%
- Population Tubulin-Different-Phenotype (%) [8]: 25%
- Total Cell Count [8]: 107
- Population Apoptotic (%) [9]: 28%
- Population Fragmented Nuclei (%) [9]: 34%
- Population Healthy Nuclei (%) [9]: 52%
- Population Hoechst High Intensity Objects (%) [9]: 13%
- Population Membrane Permeable-Phenotype (%) [9]: 22%
- Population Mitochondria Different-Phenotype (%) [9]: 1%
- Population Mitotic Cells (%) [9]: 71%
- Population Normal (%) [9]: 86%
- Population Pyknosed Nuclei (%) [9]: 12%
- Population Tubulin-Different-Phenotype (%) [9]: 45%
- Total Cell Count [9]: 126
- Population Apoptotic (%) [10]: 0%
- Population Healthy Nuclei (%) [10]: 64%
- Population Hoechst High Intensity Objects (%) [10]: 11%
- Population Membrane Permeable-Phenotype (%) [10]: 9%
- Population Mitochondria Different-Phenotype (%) [10]: 6%
- Population Mitotic Cells (%) [10]: 100%
- Population Normal (%) [10]: 88%
- Population Pyknosed Nuclei (%) [10]: 0%
- Population Tubulin-Different-Phenotype (%) [10]: 47%
- Total Cell Count [10]: 127
- Population Apoptotic (%) [11]: 80%
- Population Fragmented Nuclei (%) [11]: 47%
- Population Healthy Nuclei (%) [11]: 45%
- Population Hoechst High Intensity Objects (%) [11]: 25%
- Population Membrane Permeable-Phenotype (%) [11]: 9%
- Population Mitochondria Different-Phenotype (%) [11]: 27%
- Population Mitotic Cells (%) [11]: 20%
- Population Normal (%) [11]: 74%
- Population Pyknosed Nuclei (%) [11]: 7%
- Population Tubulin-Different-Phenotype (%) [11]: 78%
- Total Cell Count [11]: 191
- Population Apoptotic (%) [12]: 100%
- Population Fragmented Nuclei (%) [12]: 64%
- Population Healthy Nuclei (%) [12]: 35%
- Population Hoechst High Intensity Objects (%) [12]: 16%
- Population Membrane Permeable-Phenotype (%) [12]: 11%
- Population Mitochondria Different-Phenotype (%) [12]: 18%
- Population Mitotic Cells (%) [12]: 0%
- Population Normal (%) [12]: 83%
- Population Pyknosed Nuclei (%) [12]: 0%
- Population Tubulin-Different-Phenotype (%) [12]: 79%
- Total Cell Count [12]: 259
